From ChEMBL document CHEMBL3616437, “Thiazole compounds with activity against Cryptococcus gattii and Cryptococcus neoformans in vitro” (Eur J Med Chem, 2015)

Assays:
Cryptococcus neoformans [1] = test: Ratio of compound MIC for Cryptococcus neoformans 28JF in presence of amphotericin B to compound MIC for Cryptococcus neoformans 28JF in absence of amphotericin B by checkerboard microtiter test; type: functional
How it was run: (§1)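 Checkerboard microdilution: eight two-fold dilutions of test compound (0.11 to 15.6 µM) crossed with amphotericin B (0.025 to 3.9 µM, in DMSO) or fluconazole (0.48 to 62.5 µM, in water). Inoculum per CLSI M27-A3 in RPMI-MOPS pH 7.0, 1-5 x10^3 cells/mL. Growth 48 to 72 h. Effective MIC is the combination concentration giving complete inhibition. FICs derived from MICs in combination versus alone.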

[2] = system: Cryptococcus bacillisporus; test: Ratio of compound MIC for Cryptococcus gattii ATCC 32608 in presence of amphotericin B to compound MIC for Cryptococcus gattii ATCC 32608 in absence of amphotericin B by checkerboard microtiter test; type: functional; how it was run: as §1
[3] = system: Cryptococcus gattii species complex; test: Ratio of compound MIC for Cryptococcus gattii L27/01 in presence of fluconazole to compound MIC for Cryptococcus gattii L27/01 in absence of fluconazole by checkerboard microtiter test; type: functional, Cryptococcus bacillisporus; how it was run: as §1
Cryptococcus neoformans [4] = test: Ratio of compound MIC for Cryptococcus neoformans 27JF in presence of fluconazole to compound MIC for Cryptococcus neoformans 27JF in absence of fluconazole by checkerboard microtiter test; type: functional; how it was run: as §1
Cryptococcus neoformans [5] = test: Ratio of compound MIC for Cryptococcus neoformans F10 in presence of fluconazole to compound MIC for Cryptococcus neoformans F10 in absence of fluconazole by checkerboard microtiter test; type: functional; how it was run: as §1
[6] = system: Cryptococcus gattii species complex; test: Ratio of compound MIC for Cryptococcus gattii 135L/03 in presence of fluconazole to compound MIC for Cryptococcus gattii 135L/03 in absence of fluconazole by checkerboard microtiter test; type: functional, Cryptococcus bacillisporus; how it was run: as §1
[7] = system: Cryptococcus gattii species complex; test: Ratio of compound MIC for Cryptococcus gattii 135L/03 in presence of amphotericin B to compound MIC for Cryptococcus gattii 135L/03 in absence of amphotericin B by checkerboard microtiter test; type: functional, Cryptococcus bacillisporus
[8] = system: Cryptococcus gattii species complex; test: Ratio of compound MIC for Cryptococcus gattii LMM818 in presence of fluconazole to compound MIC for Cryptococcus gattii LMM818 in absence of fluconazole by checkerboard microtiter test; type: functional, Cryptococcus bacillisporus; how it was run: as §1
Cryptococcus neoformans [9] = test: Ratio of compound MIC for Cryptococcus neoformans LMM820 in presence of fluconazole to compound MIC for Cryptococcus neoformans LMM820 in absence of fluconazole by checkerboard microtiter test; type: functional; how it was run: as §1
Cryptococcus neoformans [10] = test: Ratio of compound MIC for Cryptococcus neoformans 28JF in presence of fluconazole to compound MIC for Cryptococcus neoformans 28JF in absence of fluconazole by checkerboard microtiter test; type: functional; how it was run: as §1
[11] = system: Cryptococcus gattii species complex; test: Ratio of compound MIC for Cryptococcus gattii 1913ER in presence of fluconazole to compound MIC for Cryptococcus gattii 1913ER in absence of fluconazole by checkerboard microtiter test; type: functional, Cryptococcus bacillisporus; how it was run: as §1
Cryptococcus neoformans [12] = test: Ratio of compound MIC for Cryptococcus neoformans 5396 in presence of amphotericin B to compound MIC for Cryptococcus neoformans 5396 in absence of amphotericin B by checkerboard microtiter test; type: functional; how it was run: as §1
Cryptococcus neoformans [13] = test: Ratio of compound MIC for Cryptococcus neoformans CN31 in presence of amphotericin B to compound MIC for Cryptococcus neoformans CN31 in absence of amphotericin B by checkerboard microtiter test; type: functional; how it was run: as §1
Cryptococcus neoformans [14] = test: Ratio of compound MIC for Cryptococcus neoformans VM-MCMMPI in presence of fluconazole to compound MIC for Cryptococcus neoformans VM-MCMMPI in absence of fluconazole by checkerboard microtiter test; type: functional; how it was run: as §1
[15] = system: Cryptococcus gattii species complex; test: Ratio of compound MIC for Cryptococcus gattii L24/01 in presence of amphotericin B to compound MIC for Cryptococcus gattii L24/01 in absence of amphotericin B by checkerboard microtiter test; type: functional, Cryptococcus bacillisporus; how it was run: as §1
[16] = system: Cryptococcus gattii species complex; test: Ratio of compound MIC for Cryptococcus gattii 196L/03 in presence of fluconazole to compound MIC for Cryptococcus gattii 196L/03 in absence of fluconazole by checkerboard microtiter test; type: functional, Cryptococcus bacillisporus; how it was run: as §1
Cryptococcus neoformans [17] = test: Ratio of compound MIC for Cryptococcus neoformans ATCC 28957 in presence of amphotericin B to compound MIC for Cryptococcus neoformans ATCC 28957 in absence of amphotericin B by checkerboard microtiter test; type: functional; how it was run: as §1
[18] = system: Cryptococcus gattii species complex; test: Ratio of compound MIC for Cryptococcus gattii L28/02 in presence of fluconazole to compound MIC for Cryptococcus gattii L28/02 in absence of fluconazole by checkerboard microtiter test; type: functional, Cryptococcus bacillisporus; how it was run: as §1
[19] = system: Cryptococcus bacillisporus; test: Ratio of compound MIC for Cryptococcus gattii ATCC 32608 in presence of fluconazole to compound MIC for Cryptococcus gattii ATCC 32608 in absence of fluconazole by checkerboard microtiter test; type: functional; how it was run: as §1
[20] = system: Cryptococcus gattii species complex; test: Ratio of compound MIC for Cryptococcus gattii L28/02 in presence of amphotericin B to compound MIC for Cryptococcus gattii L28/02 in absence of amphotericin B by checkerboard microtiter test; type: functional, Cryptococcus bacillisporus; how it was run: as §1
[21] = system: Cryptococcus gattii species complex; test: Ratio of compound MIC for Cryptococcus gattii L24/01 in presence of fluconazole to compound MIC for Cryptococcus gattii L24/01 in absence of fluconazole by checkerboard microtiter test; type: functional, Cryptococcus bacillisporus; how it was run: as §1
Cryptococcus neoformans [22] = test: Ratio of compound MIC for Cryptococcus neoformans VM-MCMMPI in presence of amphotericin B to compound MIC for Cryptococcus neoformans VM-MCMMPI in absence of amphotericin B by checkerboard microtiter test; type: functional; how it was run: as §1
Cryptococcus neoformans [23] = test: Ratio of compound MIC for Cryptococcus neoformans 27JF in presence of amphotericin B to compound MIC for Cryptococcus neoformans 27JF in absence of amphotericin B by checkerboard microtiter test; type: functional; how it was run: as §1
Cryptococcus neoformans [24] = test: Ratio of compound MIC for Cryptococcus neoformans ATCC 62066 in presence of amphotericin B to compound MIC for Cryptococcus neoformans ATCC 62066 in absence of amphotericin B by checkerboard microtiter test; type: functional; how it was run: as §1
Cryptococcus gattii = test: Ratio of compound MIC for Cryptococcus gattii ATCC 24065 in presence of amphotericin B to compound MIC for Cryptococcus gattii ATCC 24065 in absence of amphotericin B by checkerboard microtiter test
Cryptococcus neoformans [25] = test: Ratio of compound MIC for Cryptococcus neoformans 96806 in presence of amphotericin B to compound MIC for Cryptococcus neoformans 96806 in absence of amphotericin B by checkerboard microtiter test; type: functional; how it was run: as §1
Cryptococcus neoformans [26] = test: Ratio of compound MIC for Cryptococcus neoformans 96806 in presence of fluconazole to compound MIC for Cryptococcus neoformans 96806 in absence of fluconazole by checkerboard microtiter test; type: functional; how it was run: as §1
Cryptococcus neoformans [27] = test: Ratio of compound MIC for Cryptococcus neoformans ATCC 24067 in presence of amphotericin B to compound MIC for Cryptococcus neoformans ATCC 24067 in absence of amphotericin B by checkerboard microtiter test; type: functional; how it was run: as §1
Cryptococcus neoformans [28] = test: Ratio of compound MIC for Cryptococcus neoformans ATCC 24067 in presence of fluconazole to compound MIC for Cryptococcus neoformans ATCC 24067 in absence of fluconazole by checkerboard microtiter test; type: functional; how it was run: as §1
Cryptococcus neoformans [29] = test: Ratio of compound MIC for Cryptococcus neoformans 5396 in presence of fluconazole to compound MIC for Cryptococcus neoformans 5396 in absence of fluconazole by checkerboard microtiter test; type: functional; how it was run: as §1
[30] = Selectivity index, ratio of IC50 for African green monkey Vero cells to MIC for Cryptococcus gattii ATCC 24065; type: toxicity, cell-based

Structure (SMILES) | fractional inhibitory concentration index (FICI) (Cryptococcus neoformans [1]) | fractional inhibitory concentration index (FICI) [2] | fractional inhibitory concentration index (FICI) [3] | fractional inhibitory concentration index (FICI) (Cryptococcus neoformans [4]) | fractional inhibitory concentration index (FICI) (Cryptococcus neoformans [5]) | fractional inhibitory concentration index (FICI) [6] | fractional inhibitory concentration index (FICI) [7] | fractional inhibitory concentration index (FICI) [8] | fractional inhibitory concentration index (FICI) (Cryptococcus neoformans [9]) | fractional inhibitory concentration index (FICI) (Cryptococcus neoformans [10]) | fractional inhibitory concentration index (FICI) [11] | fractional inhibitory concentration index (FICI) (Cryptococcus neoformans [12]) | fractional inhibitory concentration index (FICI) (Cryptococcus neoformans [13]) | fractional inhibitory concentration index (FICI) (Cryptococcus neoformans [14]) | fractional inhibitory concentration index (FICI) [15] | fractional inhibitory concentration index (FICI) [16] | fractional inhibitory concentration index (FICI) (Cryptococcus neoformans [17]) | fractional inhibitory concentration index (FICI) [18] | fractional inhibitory concentration index (FICI) [19] | fractional inhibitory concentration index (FICI) [20] | further results
c1ccc(-c2csc(NN=C3CCCC3)n2)cc1 | 2.46 | 1.7 | 1.45 | 3.33 | 1.98 | 2.45 | 1.46 | 1.59 | 4.46 | 3.77 | 2.45 | 4.86 | 2.66 | 4.21 | 2.16 | 1.84 | 2.22 | 4.22 | 3.45 | 2.66 | fractional inhibitory concentration index (FICI) [21]: 6.46; fractional inhibitory concentration index (FICI) (Cryptococcus neoformans [22]): 2.66; fractional inhibitory concentration index (FICI) (Cryptococcus neoformans [23]): 2.66; fractional inhibitory concentration index (FICI) (Cryptococcus neoformans [24]): 3.06; fractional inhibitory concentration index (FICI) (Cryptococcus gattii): 1.2; fractional inhibitory concentration index (FICI) (Cryptococcus neoformans [25]): 2.46; fractional inhibitory concentration index (FICI) (Cryptococcus neoformans [26]): 1.01; fractional inhibitory concentration index (FICI) (Cryptococcus neoformans [27]): 1.46; fractional inhibitory concentration index (FICI) (Cryptococcus neoformans [28]): 4.46; fractional inhibitory concentration index (FICI) (Cryptococcus neoformans [29]): 3.46
C(=N\Nc1nc(-c2ccccc2)cs1)/C1CCCCC1 | 1.38 | 2.58 | 4.23 | 6.8 | 4.47 | 2.47 | 2.67 | 2.47 | 4.24 | 1.99 | 2.09 | 1.15 | 2.47 | 4.47 | 4.87 | 2.47 | 1.09 | 2.47 | 1.72 | 1.34 | fractional inhibitory concentration index (FICI) [21]: 2.47; fractional inhibitory concentration index (FICI) (Cryptococcus neoformans [22]): 1.47; fractional inhibitory concentration index (FICI) (Cryptococcus neoformans [23]): 2.58; fractional inhibitory concentration index (FICI) (Cryptococcus neoformans [24]): 2.47; fractional inhibitory concentration index (FICI) (Cryptococcus gattii): 1.72; fractional inhibitory concentration index (FICI) (Cryptococcus neoformans [25]): 2.67; fractional inhibitory concentration index (FICI) (Cryptococcus neoformans [26]): 1.76; fractional inhibitory concentration index (FICI) (Cryptococcus neoformans [27]): 2.67; fractional inhibitory concentration index (FICI) (Cryptococcus neoformans [28]): 3.59; fractional inhibitory concentration index (FICI) (Cryptococcus neoformans [29]): 2.4
COc1ccc(-c2csc(N/N=C/C3CCCCC3)n2)cc1 | 1.75 | 2.78 | 1.18 | 4.59 | 2.46 | 2.71 | 1.46 | 1.19 | 4.59 | 4.59 | 2.46 | 2.07 | 2.78 | 4.46 | 2.38 | 2.28 | 2.07 | 4.38 | 4.38 | 2.18 | selectivity ratio [30]: 25.6; fractional inhibitory concentration index (FICI) [21]: 6.79; fractional inhibitory concentration index (FICI) (Cryptococcus neoformans [22]): 2.16; fractional inhibitory concentration index (FICI) (Cryptococcus neoformans [23]): 2.78; fractional inhibitory concentration index (FICI) (Cryptococcus neoformans [24]): 2.58; fractional inhibitory concentration index (FICI) (Cryptococcus gattii): 2; fractional inhibitory concentration index (FICI) (Cryptococcus neoformans [25]): 1.46; fractional inhibitory concentration index (FICI) (Cryptococcus neoformans [26]): 1.01; fractional inhibitory concentration index (FICI) (Cryptococcus neoformans [27]): 2.36; fractional inhibitory concentration index (FICI) (Cryptococcus neoformans [28]): 3.97; fractional inhibitory concentration index (FICI) (Cryptococcus neoformans [29]): 3.48
OC(Cn1cncn1)(Cn1cncn1)c1ccc(F)cc1F [FLUCONAZOLE] | – | – | – | – | – | – | – | – | – | – | – | – | – | – | – | – | – | – | – | – | selectivity ratio [30]: 7.87
